Test results from ChEMBL document CHEMBL2074208, “P-glycoprotein inhibition by glibenclamide and related compounds” (Pflugers Arch, 1999).

Assays:
[1] = target: T1, ATP-dependent translocase ABCB1 (Homo sapiens, UniProt P08183); assay: TP_TRANSPORTER: increase in Colchicine intracellular accumulation (Colchicine: 0.0175 uM, Vinblastine: 100 uM) in CEM/VBL600 cells; assay type: functional, cell-based; conditions: cem/vbl600, 100 µM
Outline: (§1)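 1.5×10⁶ viable cells were preincubated 10 min at 37 °C with inhibitor or 0.1% DMSO. [³H]colchicine (final 1.25 µCi/ml; 17.5 nM) was added for 60 min at 37 °C. Cells were pelleted at 4 °C, washed ice-cold and counted by scintillation. Uptake is given as % of the no-inhibitor control; n≥3.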

[2] = target: Multidrug resistance protein 1a (Rattus norvegicus) (UniProt Q6PSM0); assay: TP_TRANSPORTER: increase in Glibenclamide intracellular accumulation (Glibenclamide: 0.0525 uM, Vinblastine: 100 uM) in CC531mdr+ cells; assay type: functional, cell-based
Chain of Multidrug resistance protein 1a (Rattus norvegicus) (Q6PSM0 as listed by the source): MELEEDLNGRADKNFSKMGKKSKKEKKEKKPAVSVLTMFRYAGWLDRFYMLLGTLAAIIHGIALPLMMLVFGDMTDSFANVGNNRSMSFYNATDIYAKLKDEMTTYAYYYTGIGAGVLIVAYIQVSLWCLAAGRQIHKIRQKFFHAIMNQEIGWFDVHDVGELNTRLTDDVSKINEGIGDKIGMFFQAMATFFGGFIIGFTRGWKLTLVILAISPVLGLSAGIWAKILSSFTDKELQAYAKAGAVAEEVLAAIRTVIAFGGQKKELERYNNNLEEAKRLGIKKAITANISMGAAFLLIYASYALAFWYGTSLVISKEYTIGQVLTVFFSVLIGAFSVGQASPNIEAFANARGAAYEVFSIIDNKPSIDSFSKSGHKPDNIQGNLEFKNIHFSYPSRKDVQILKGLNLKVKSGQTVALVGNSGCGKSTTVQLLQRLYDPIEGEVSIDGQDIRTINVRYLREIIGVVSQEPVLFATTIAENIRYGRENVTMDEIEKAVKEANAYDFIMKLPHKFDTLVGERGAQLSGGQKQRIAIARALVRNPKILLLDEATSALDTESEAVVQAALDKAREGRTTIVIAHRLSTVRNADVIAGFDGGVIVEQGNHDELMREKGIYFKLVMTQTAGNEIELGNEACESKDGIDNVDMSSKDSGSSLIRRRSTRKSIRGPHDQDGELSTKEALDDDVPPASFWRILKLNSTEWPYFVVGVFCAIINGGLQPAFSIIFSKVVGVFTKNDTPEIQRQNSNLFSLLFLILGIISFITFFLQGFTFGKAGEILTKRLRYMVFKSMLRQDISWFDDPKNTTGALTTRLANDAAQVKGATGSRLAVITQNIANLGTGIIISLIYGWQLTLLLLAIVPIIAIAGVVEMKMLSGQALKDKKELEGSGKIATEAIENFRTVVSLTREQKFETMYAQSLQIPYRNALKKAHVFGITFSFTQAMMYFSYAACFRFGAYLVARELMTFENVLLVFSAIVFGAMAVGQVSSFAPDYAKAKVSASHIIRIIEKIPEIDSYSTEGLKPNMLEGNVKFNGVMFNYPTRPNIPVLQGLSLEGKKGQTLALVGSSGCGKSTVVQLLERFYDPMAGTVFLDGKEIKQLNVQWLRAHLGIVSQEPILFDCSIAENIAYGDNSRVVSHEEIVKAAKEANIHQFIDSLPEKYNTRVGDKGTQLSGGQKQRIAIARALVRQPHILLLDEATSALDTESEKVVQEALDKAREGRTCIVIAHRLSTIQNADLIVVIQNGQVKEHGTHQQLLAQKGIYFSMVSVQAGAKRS
Outline: (§2)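 Confluent CC531mdr+ monolayers, held colchicine-free ≥12 h, were preincubated 10 min at 37 °C in buffer A with inhibitor or 0.1% DMSO. They were then exposed 60 min to [³H]glibenclamide (2.5 µCi/ml; 52.5 nM glibenclamide) with inhibitor. After an ice-cold buffer wash, acid extraction (0.1 N HNO₃) and scintillation counting, uptake was expressed as % of the inhibitor-free control; n≥3.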

[3] = target: Multidrug resistance protein 1a (Rattus norvegicus) (UniProt Q6PSM0); assay: TP_TRANSPORTER: increase in Colchicine intracellular accumulation (Colchicine: 0.035 uM, Vinblastine: 100 uM) in CC531mdr+ cells; assay type: functional, cell-based
Outline: (§3)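 CC531mdr+ monolayers were grown to confluence and kept colchicine-free for ≥12 h. They were preincubated 10 min at 37 °C in buffer A (pH 7.4) with inhibitor or 0.1% DMSO, then incubated 60 min in buffer A with [³H]colchicine (2.5 µCi/ml; 35 nM colchicine) plus the same additions. After an ice-cold wash, radioactivity was extracted with 0.1 N HNO₃ and counted. Accumulation is given as % of the no-inhibitor control; n≥3.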

[4] = target: T1, ATP-dependent translocase ABCB1; assay: TP_TRANSPORTER: increase in Colchicine intracellular accumulation (Colchicine: 0.0175 uM, BM-208: 100 uM) in CEM/VBL600 cells; assay type: functional, cell-based; conditions: cem/vbl600, 100 µM; outline: as §1
[5] = target: Multidrug resistance protein 1a (Rattus norvegicus) (UniProt Q6PSM0); assay: TP_TRANSPORTER: increase in Glibenclamide intracellular accumulation (Glibenclamide: 0.0525 uM, BM-208: 100 uM) in CC531mdr+ cells; assay type: functional, cell-based; outline: as §2
[6] = target: Multidrug resistance protein 1a (Rattus norvegicus) (UniProt Q6PSM0); assay: TP_TRANSPORTER: increase in Colchicine intracellular accumulation (Colchicine: 0.035 uM, BM-208: 100 uM) in CC531mdr+ cells; assay type: functional, cell-based; outline: as §3
[7] = target: T1, ATP-dependent translocase ABCB1; assay: TP_TRANSPORTER: inhibition of Azidopine photoaffinity labelling (Azidopine: 0.16 uM, BM-208: 100 uM) in membranes from CEM/VBL600 cells; conditions: cem/vbl600, 100 µM
[8] = target: T1, ATP-dependent translocase ABCB1; assay: TP_TRANSPORTER: increase in Colchicine intracellular accumulation (Colchicine: 0.0175 uM, Glibenclamide: 100 uM) in CEM/VBL600 cells; assay type: functional, cell-based; conditions: cem/vbl600, 100 µM; outline: as §1
[9] = target: Multidrug resistance protein 1a (Rattus norvegicus) (UniProt Q6PSM0); assay: TP_TRANSPORTER: increase in Colchicine intracellular accumulation (Colchicine: 0.035 uM, Glibenclamide: 100 uM) in CC531mdr+ cells; assay type: functional, cell-based; outline: as §3
[10] = target: T1, ATP-dependent translocase ABCB1; assay: TP_TRANSPORTER: increase in Colchicine intracellular accumulation (Colchicine: 0.0175 uM, BM-223: 100 uM) in CEM/VBL600 cells; assay type: functional, cell-based; conditions: cem/vbl600, 100 µM; outline: as §1
[11] = target: Multidrug resistance protein 1a (Rattus norvegicus) (UniProt Q6PSM0); assay: TP_TRANSPORTER: increase in Glibenclamide intracellular accumulation (Glibenclamide: 0.0525 uM, BM-223: 100 uM) in CC531mdr+ cells; assay type: functional, cell-based; outline: as §2
[12] = target: Multidrug resistance protein 1a (Rattus norvegicus) (UniProt Q6PSM0); assay: TP_TRANSPORTER: increase in Colchicine intracellular accumulation (Colchicine: 0.035 uM, BM-223: 100 uM) in CC531mdr+ cells; assay type: functional, cell-based; outline: as §3
[13] = target: T1, ATP-dependent translocase ABCB1; assay: TP_TRANSPORTER: inhibition of Azidopine photoaffinity labelling (Azidopine: 0.16 uM, BM-223: 100 uM) in membranes from CEM/VBL600 cells; conditions: cem/vbl600, 100 µM

T1 sequence (P08183 whole entry): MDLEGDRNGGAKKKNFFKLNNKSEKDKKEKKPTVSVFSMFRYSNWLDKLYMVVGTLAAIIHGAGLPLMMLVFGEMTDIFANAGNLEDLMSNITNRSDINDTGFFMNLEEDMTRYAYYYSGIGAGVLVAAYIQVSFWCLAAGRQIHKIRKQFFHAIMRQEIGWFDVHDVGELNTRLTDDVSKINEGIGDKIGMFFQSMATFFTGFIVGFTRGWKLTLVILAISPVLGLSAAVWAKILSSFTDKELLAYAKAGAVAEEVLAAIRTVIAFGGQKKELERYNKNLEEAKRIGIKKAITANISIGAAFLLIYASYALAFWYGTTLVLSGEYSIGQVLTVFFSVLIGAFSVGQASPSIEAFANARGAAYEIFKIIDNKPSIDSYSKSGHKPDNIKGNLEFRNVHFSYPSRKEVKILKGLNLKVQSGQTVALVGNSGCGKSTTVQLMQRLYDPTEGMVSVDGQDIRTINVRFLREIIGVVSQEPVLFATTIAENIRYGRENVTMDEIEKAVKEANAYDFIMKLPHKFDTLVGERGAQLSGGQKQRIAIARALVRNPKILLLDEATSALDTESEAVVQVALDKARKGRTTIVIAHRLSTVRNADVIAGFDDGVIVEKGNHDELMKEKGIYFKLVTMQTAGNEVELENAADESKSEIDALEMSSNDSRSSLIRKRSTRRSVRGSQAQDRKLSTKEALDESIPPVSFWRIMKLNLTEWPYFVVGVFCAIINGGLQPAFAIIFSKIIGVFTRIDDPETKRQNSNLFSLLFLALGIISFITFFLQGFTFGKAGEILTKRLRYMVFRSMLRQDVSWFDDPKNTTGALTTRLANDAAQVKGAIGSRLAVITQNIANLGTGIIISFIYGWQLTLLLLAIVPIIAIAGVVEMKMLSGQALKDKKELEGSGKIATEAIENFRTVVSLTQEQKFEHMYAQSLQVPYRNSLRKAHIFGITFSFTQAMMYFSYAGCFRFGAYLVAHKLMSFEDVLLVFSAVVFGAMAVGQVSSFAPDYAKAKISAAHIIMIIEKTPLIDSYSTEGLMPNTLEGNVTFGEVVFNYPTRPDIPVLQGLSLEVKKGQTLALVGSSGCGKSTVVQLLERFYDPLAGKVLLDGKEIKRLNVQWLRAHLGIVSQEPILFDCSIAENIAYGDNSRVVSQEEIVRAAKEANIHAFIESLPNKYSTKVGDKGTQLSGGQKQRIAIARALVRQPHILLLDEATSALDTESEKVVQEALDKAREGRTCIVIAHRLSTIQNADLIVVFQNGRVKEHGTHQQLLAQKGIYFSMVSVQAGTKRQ

## CC[C@]1(O)C[C@@H]2CN(CCc3c([nH]c4ccccc34)[C@@](C(=O)OC)(c3cc4c(cc3OC)N(C)[C@H]3[C@@](O)(C(=O)OC)[C@H](OC(C)=O)[C@]5(CC)C=CCN6CC[C@]43[C@@H]65)C2)C1 [VINBLASTINE]
[1]
  Activity: inhibitor [+]
[2]
  Activity: inhibitor [+]
[3]
  Activity: inhibitor [+]

## COc1ccc(Cl)cc1C(=O)NCCc1ccc(S(=O)(=O)N/C(=N/C#N)NC2CCCCC2)cc1
[4]
  Activity: inhibitor [+]
[5]
  Activity: inhibitor [+]
[6]
  Activity: inhibitor [+]
[7]
  Activity: inhibitor [+]

## COc1ccc(CCN(C)CCCC(C#N)(c2ccc(OC)c(OC)c2)C(C)C)cc1OC (centres undefined)
[2]
  Activity: inhibitor [+]

## COc1ccc(Cl)cc1C(=O)NCCc1ccc(S(=O)(=O)NC(=O)NC2CCCCC2)cc1 [GLYBURIDE]
[8]
  Activity: inhibitor [+]
[9]
  Activity: inhibitor [+]

## COc1ccc(Cl)cc1C(=O)NCCc1ccc(S(=O)(=O)N/C(=N/C#N)NC2CCC(C)CC2)cc1 (centres undefined)
[10]
  Activity: inhibitor [+]
[11]
  Activity: inhibitor [+]
[12]
  Activity: inhibitor [+]
[13]
  Activity: inhibitor [+]
